The source made the active and inactive calls. No cut-off for these calls is given here.
Columns and labels:
Format in all cases: functional
[1] = Growth inhibition of human RPMI8266 cells
In short: (§1)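 Five-dose testing was run within the NCI (Bethesda) in vitro Anticancer Screen Program on a panel of 53 human tumour cell lines from nine cancer types. Growth inhibition is reported as GI50.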

[2] = tested on: K562; assay: Growth inhibition of human K562 cells; in short: as §1
[3] = tested on: A549; assay: Growth inhibition of human A549 cells; in short: as §1
[4] = tested on: EKVX; assay: Growth inhibition of human EKVX cells; in short: as §1
[5] = tested on: HOP-62; assay: Growth inhibition of human HOP62 cells; in short: as §1
[6] = tested on: HOP-92; assay: Growth inhibition of human HOP92 cells; in short: as §1
[7] = tested on: NCI-H226; assay: Growth inhibition of human NCI-H226 cells; in short: as §1
[8] = tested on: NCI-H23; assay: Growth inhibition of human NCI-H23 cells; in short: as §1
[9] = tested on: NCI-H322M; assay: Growth inhibition of human NCI-H322M cells; in short: as §1
[10] = tested on: NCI-H460; assay: Growth inhibition of human NCI-H460 cells; in short: as §1
[11] = tested on: NCI-H522; assay: Growth inhibition of human NCI-H522 cells; in short: as §1
[12] = tested on: COLO 205; assay: Growth inhibition of human COLO205 cells; in short: as §1
[13] = tested on: HCC 2998; assay: Growth inhibition of human HCC2998 cells; in short: as §1
[14] = tested on: HCT-116; assay: Growth inhibition of human HCT116 cells; in short: as §1
[15] = tested on: HCT-15; assay: Growth inhibition of human HCT15 cells; in short: as §1
[16] = tested on: HT-29; assay: Growth inhibition of human HT-29 cells; in short: as §1
[17] = tested on: KM12; assay: Growth inhibition of human KM12 cells; in short: as §1
[18] = tested on: SW-620; assay: Growth inhibition of human SW620 cells
In short: (§2)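 Compounds that passed a preliminary screen were tested at five doses in the NCI (Bethesda) in vitro Anticancer Screen Program against a 53-line human tumour panel spanning leukemia, lung, colon, CNS, melanoma, ovarian, renal, prostate and breast. Growth inhibition is reported as GI50.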

[19] = tested on: SF-268; assay: Growth inhibition of human SF268 cells; in short: as §1
[20] = tested on: SF-295; assay: Growth inhibition of human SF295 cells; in short: as §1
[21] = tested on: SF-539; assay: Growth inhibition of human SF539 cells; in short: as §1
[22] = tested on: SNB-19; assay: Growth inhibition of human SNB19 cells; in short: as §2
[23] = tested on: SNB-75; assay: Growth inhibition of human SNB75 cells; in short: as §2
[24] = tested on: U-251; assay: Growth inhibition of human U251 cells; in short: as §2
[25] = tested on: A498; assay: Growth inhibition of human A498 cells; in short: as §1
[26] = tested on: 786-0; assay: Growth inhibition of human 786-0 cells; in short: as §1
[27] = tested on: ACHN; assay: Growth inhibition of human ACHN cells; in short: as §1
[28] = tested on: CAKI-1; assay: Growth inhibition of human Caki1 cells; in short: as §1
[29] = tested on: RXF 393; assay: Growth inhibition of human RXF393 cells; in short: as §1
[30] = tested on: SN12C; assay: Growth inhibition of human SN12C cells; in short: as §2
[31] = tested on: TK-10; assay: Growth inhibition of human TK10 cells; in short: as §2
[32] = tested on: UO-31; assay: Growth inhibition of human UO31 cells; in short: as §2
[33] = tested on: PC-3; assay: Growth inhibition of human PC3 cells; in short: as §1
[34] = tested on: OVCAR-3; assay: Growth inhibition of human OVCAR-3 cells; in short: as §1
[35] = tested on: OVCAR-4; assay: Growth inhibition of human OVCAR4 cells; in short: as §1
[36] = tested on: OVCAR-5; assay: Growth inhibition of human OVCAR5 cells; in short: as §1
[37] = tested on: OVCAR-8; assay: Growth inhibition of human OVCAR8 cells; in short: as §1
[38] = tested on: NCI/ADR-RES; assay: Growth inhibition of human NCI/ADR-RES cells; in short: as §1
[39] = tested on: SK-OV-3; assay: Growth inhibition of human SKOV3 cells; in short: as §2
[40] = tested on: MCF7; assay: Growth inhibition of human MCF7 cells; in short: as §1
[41] = tested on: MDA-MB-231; assay: Growth inhibition of human MDA-MB-231 cells; in short: as §1
[42] = Growth inhibition of human Hs 578T cells; in short: as §1
[43] = tested on: BT-549; assay: Growth inhibition of human BT549 cells; in short: as §1
[44] = tested on: T47D; assay: Growth inhibition of human T47D cells; in short: as §2
[45] = tested on: LOX IMVI; assay: Growth inhibition of human LOXIMVI cells; in short: as §1
[46] = tested on: Malme-3M; assay: Growth inhibition of human MALME-3M cells; in short: as §1
[47] = tested on: M14; assay: Growth inhibition of human M14 cells; in short: as §1
[48] = tested on: MDA-MB-435; assay: Growth inhibition of human MDA-MB-435 cells; in short: as §1
[49] = tested on: SK-MEL-2; assay: Growth inhibition of human SK-MEL-2 cells; in short: as §1
[50] = tested on: SK-MEL-28; assay: Growth inhibition of human SK-MEL-28 cells; in short: as §1
[51] = tested on: SK-MEL-5; assay: Growth inhibition of human SK-MEL-5 cells; in short: as §1
[52] = tested on: UACC-257; assay: Growth inhibition of human UACC257 cells; in short: as §2
[53] = tested on: UACC-62; assay: Growth inhibition of human UACC62 cells; in short: as §2
[54] = tested on: MCF7; assay: Cell cycle arrest in human MCF7 cells assessed as accumulation at G0 phase at 10 uM after 24 hrs by FACS analysis
In short: (§3)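 MCF-7 breast carcinoma cells were exposed to 10 µM test compound for 24 h, with DMSO as the vehicle control. Cell-cycle distribution was read by FACS as the percentage of cells in G0, G1, S and G2/M.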

[55] = tested on: MCF7; assay: Cell cycle arrest in human MCF7 cells assessed as accumulation at G1 phase at 10 uM after 24 hrs by FACS analysis; in short: as §3
[56] = tested on: MCF7; assay: Cell cycle arrest in human MCF7 cells assessed as accumulation at S phase at 10 uM after 24 hrs by FACS analysis; in short: as §3
[57] = tested on: MCF7; assay: Cell cycle arrest in human MCF7 cells assessed as accumulation at G2/M phase at 10 uM after 24 hrs by FACS analysis; in short: as §3
[58] = tested on: MCF7; assay: Cell cycle arrest in human MCF7 cells assessed as accumulation at G0 phase at 30 uM after 24 hrs by FACS analysis
In short: (§4)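 MCF-7 cells were treated at 30 µM for 24 h alongside a DMSO control. Fractions in G0, G1, S and G2/M phases were measured by FACS, and values are means of three experiments.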

[59] = tested on: MCF7; assay: Cell cycle arrest in human MCF7 cells assessed as accumulation at G1 phase at 30 uM after 24 hrs by FACS analysis; in short: as §4
[60] = tested on: MCF7; assay: Cell cycle arrest in human MCF7 cells assessed as accumulation at S phase at 30 uM after 24 hrs by FACS analysis; in short: as §4
[61] = tested on: MCF7; assay: Cell cycle arrest in human MCF7 cells assessed as accumulation at G2/M phase at 30 uM after 24 hrs by FACS analysis; in short: as §4

SMILES: COc1cc(/C=C/C(=O)c2cccc(-n3cc(-c4ccc(Cl)cc4)[nH]c3=O)c2)cc(OC)c1OC
- GI50 [1]: 3920 nM
- GI50 [2]: 3690 nM
- GI50 [3]: inactive
- GI50 [4]: inactive
- GI50 [5]: inactive
- GI50 [6]: inactive
- GI50 [7]: inactive
- GI50 [8]: 3560 nM
- GI50 [9]: 12900 nM
- GI50 [10]: 3740 nM
- GI50 [11]: 4100 nM
- GI50 [12]: 7380 nM
- GI50 [13]: 2460 nM
- GI50 [14]: 1390 nM
- GI50 [15]: 3850 nM
- GI50 [16]: 2000 nM
- GI50 [17]: 5450 nM
- GI50 [18]: 1750 nM
- GI50 [19]: 5070 nM
- GI50 [20]: 24300 nM
- GI50 [21]: 3490 nM
- GI50 [22]: 16100 nM
- GI50 [23]: inactive
- GI50 [24]: 2120 nM
- GI50 [25]: 30200 nM
- GI50 [26]: 2140 nM
- GI50 [27]: 7170 nM
- GI50 [28]: inactive
- GI50 [29]: 3220 nM
- GI50 [30]: 5140 nM
- GI50 [31]: 6460 nM
- GI50 [32]: 7030 nM
- GI50 [33]: inactive
- GI50 [34]: 2400 nM
- GI50 [35]: 11400 nM
- GI50 [36]: 3110 nM
- GI50 [37]: 3850 nM
- GI50 [38]: 2360 nM
- GI50 [39]: 31400 nM
- GI50 [40]: 1740 nM
- GI50 [41]: 13800 nM
- GI50 [42]: 5960 nM
- GI50 [43]: 12300 nM
- GI50 [44]: 6650 nM
- GI50 [45]: 1720 nM
- GI50 [46]: 18100 nM
- GI50 [47]: 4360 nM
- GI50 [48]: 3630 nM
- GI50 [49]: 3440 nM
- GI50 [50]: 10900 nM
- GI50 [51]: 8700 nM
- GI50 [52]: 17400 nM
- GI50 [53]: 8880 nM
- Activity [54]: 4.49%
- Activity [55]: 67.68%
- Activity [56]: 13.91%
- Activity [57]: 13.92%
- Activity [58]: 12%
- Activity [59]: 44%
- Activity [60]: 17%
- Activity [61]: 27%

SMILES: COc1cc(/C=C/C(=O)c2cccc(-n3cc(-c4ccccc4)[nH]c3=O)c2)cc(OC)c1OC
- GI50 [1]: 620 nM
- GI50 [2]: 500 nM
- GI50 [3]: 4030 nM
- GI50 [4]: 2300 nM
- GI50 [5]: 4120 nM
- GI50 [6]: 10800 nM
- GI50 [7]: 14600 nM
- GI50 [8]: 1430 nM
- GI50 [9]: 2020 nM
- GI50 [10]: 1400 nM
- GI50 [11]: 950 nM
- GI50 [12]: 1510 nM
- GI50 [13]: 1260 nM
- GI50 [14]: 330 nM
- GI50 [15]: 1130 nM
- GI50 [16]: 660 nM
- GI50 [17]: 1370 nM
- GI50 [18]: 390 nM
- GI50 [19]: 1920 nM
- GI50 [20]: 1900 nM
- GI50 [21]: 1680 nM
- GI50 [22]: 2350 nM
- GI50 [23]: 4470 nM
- GI50 [24]: 630 nM
- GI50 [25]: 2650 nM
- GI50 [26]: 1380 nM
- GI50 [27]: 1600 nM
- GI50 [28]: 1750 nM
- GI50 [29]: 1710 nM
- GI50 [30]: 2090 nM
- GI50 [31]: 3020 nM
- GI50 [32]: 1510 nM
- GI50 [33]: 3260 nM
- GI50 [34]: 1230 nM
- GI50 [35]: 1880 nM
- GI50 [36]: 1880 nM
- GI50 [37]: 1620 nM
- GI50 [38]: 1100 nM
- GI50 [39]: 3270 nM
- GI50 [40]: 310 nM
- GI50 [41]: 2170 nM
- GI50 [42]: 3410 nM
- GI50 [43]: 1930 nM
- GI50 [44]: 2190 nM
- GI50 [45]: 480 nM
- GI50 [46]: 1310 nM
- GI50 [47]: 1350 nM
- GI50 [48]: 1200 nM
- GI50 [49]: 2060 nM
- GI50 [50]: 1740 nM
- GI50 [51]: 1400 nM
- GI50 [52]: 1520 nM
- GI50 [53]: 1520 nM
- Activity [54]: 8.19%
- Activity [55]: 54.85%
- Activity [56]: 17.5%
- Activity [57]: 19.46%
- Activity [58]: 52.34%
- Activity [59]: 39.08%
- Activity [60]: 5.6%
- Activity [61]: 3.02%
